The results in this text go back to ChEMBL document CHEMBL3784997 (J Med Chem, 2016).

pKi: −log10 of the molar value.

Assay [1] has as its target T1, Adenosine receptor A3 (Homo sapiens) (UniProt P0DMS8).
T1 sequence (whole entry): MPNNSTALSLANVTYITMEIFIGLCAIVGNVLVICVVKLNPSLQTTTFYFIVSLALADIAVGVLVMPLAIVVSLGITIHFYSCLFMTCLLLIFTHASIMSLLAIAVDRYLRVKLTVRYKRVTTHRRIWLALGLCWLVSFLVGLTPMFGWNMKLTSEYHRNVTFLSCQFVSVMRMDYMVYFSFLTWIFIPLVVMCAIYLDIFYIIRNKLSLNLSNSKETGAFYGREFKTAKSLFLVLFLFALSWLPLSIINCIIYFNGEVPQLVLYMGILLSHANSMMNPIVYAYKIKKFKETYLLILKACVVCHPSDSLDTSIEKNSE
In words: Displacement of [3H]NECA from human Adenosine A3 receptor expressed in HeLa cells at 1 uM after 180 mins.

The target of assay [2] is T2, Adenosine receptor A1 (Homo sapiens) (UniProt P30542).
T2 sequence (whole entry): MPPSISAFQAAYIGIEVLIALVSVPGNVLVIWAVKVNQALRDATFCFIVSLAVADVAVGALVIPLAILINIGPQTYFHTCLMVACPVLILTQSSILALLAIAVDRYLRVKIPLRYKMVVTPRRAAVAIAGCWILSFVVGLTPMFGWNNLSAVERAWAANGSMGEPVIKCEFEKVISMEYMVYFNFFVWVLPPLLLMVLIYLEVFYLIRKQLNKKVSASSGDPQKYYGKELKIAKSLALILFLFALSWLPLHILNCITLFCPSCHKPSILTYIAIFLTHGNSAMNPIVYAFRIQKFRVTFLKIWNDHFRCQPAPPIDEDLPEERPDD
Briefly: Displacement of [3H]DPCPX from human Adenosine A1 receptor expressed in CHO cells at 1 uM after 60 mins. The class given is cell-based. A digest of the protocol: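 Competition binding on membranes from CHO cells expressing human A1, labelled with 2 nM [3H]DPCPX. Non-specific binding was defined with 10 µM R-PIA, and incubation was at 25 °C for 60 min. The value is percent inhibition of specific binding at 1 µM test compound (n = 2, average).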

For assay [3], the target named is Adenosine receptor A2a (Homo sapiens) (UniProt P29274). Briefly: Displacement of [3H]ZM241385 from human Adenosine A2A receptor expressed in HeLa cells at 1 uM after 30 mins. The class given is cell-based. A digest of the protocol:
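Membranes from HeLa cells expressing human A2A were labelled with 3 nM [3H]ZM241385, with non-specific binding defined by 50 µM NECA, and incubated at 25 °C for 30 min. The value is percent displacement of specific binding at 1 µM test compound (n = 2).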

The target of assay [4] is T3, Adenosine receptor A2b (Homo sapiens) (UniProt P29275).
T3 sequence (whole entry): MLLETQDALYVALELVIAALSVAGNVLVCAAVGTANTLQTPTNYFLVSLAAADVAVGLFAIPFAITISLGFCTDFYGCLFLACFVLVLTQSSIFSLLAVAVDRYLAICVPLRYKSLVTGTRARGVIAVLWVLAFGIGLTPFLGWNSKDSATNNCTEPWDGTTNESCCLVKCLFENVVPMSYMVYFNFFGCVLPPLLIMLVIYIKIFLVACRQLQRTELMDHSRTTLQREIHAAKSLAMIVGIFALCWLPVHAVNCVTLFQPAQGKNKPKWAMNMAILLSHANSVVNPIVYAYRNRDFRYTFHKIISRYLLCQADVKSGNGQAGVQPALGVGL
Briefly: Displacement of [3H]DPCPX from human Adenosine A2B receptor expressed in HEK293 cells at 1 uM after 30 mins. The class given is cell-based. A digest of the protocol: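 Membranes from HEK-293 cells expressing human A2B were labelled with 35 nM [3H]DPCPX, with non-specific binding defined by 400 µM NECA, and incubated at 25 °C for 30 min.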

The next assay has as its target T4, Adenosine receptor A2b (Homo sapiens, UniProt P29275).
T4 sequence (P29275 whole entry): T3 sequence (whole entry)
Briefly: Displacement of [3H]DPCPX from human Adenosine A2B receptor expressed in HEK293 cells after 30 mins. The class given is cell-based.

Adenosine receptor A2a (Homo sapiens), sequence (P29274 whole entry): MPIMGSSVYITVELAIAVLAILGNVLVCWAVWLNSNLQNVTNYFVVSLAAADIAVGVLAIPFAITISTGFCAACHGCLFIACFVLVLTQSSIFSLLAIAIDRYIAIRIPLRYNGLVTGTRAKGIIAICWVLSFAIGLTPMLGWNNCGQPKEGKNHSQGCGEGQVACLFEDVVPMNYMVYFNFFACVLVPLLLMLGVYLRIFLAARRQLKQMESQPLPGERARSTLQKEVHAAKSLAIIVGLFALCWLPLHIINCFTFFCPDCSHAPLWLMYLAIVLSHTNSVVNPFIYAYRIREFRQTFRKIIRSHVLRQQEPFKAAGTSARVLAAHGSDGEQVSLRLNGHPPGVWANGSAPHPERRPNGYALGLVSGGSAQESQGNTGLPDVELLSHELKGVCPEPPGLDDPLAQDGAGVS

On to `CC1=C(C(=O)OC(C)C)C(c2ccco2)NC(=O)N1` (stereo not drawn), for which the Activity in assay [1] was determined as 1%; in assay [2], 20%; in assay [3], 30%.
For `CC1=C(C(=O)OC(C)C)C(c2cccs2)NC(=O)N1` (stereo not drawn), the Activity in assay [1] is 14%; in assay [2] it was 37%; in assay [4], 44%; in assay [3] it was 19%.
On to `CC1=C(C(=O)OC(C)C)C(c2ccoc2)NC(=O)N1` (stereo not drawn), for which the Activity in assay [1] was 3%; in assay [2], 25%; in assay [3], 26%.
The matching figures for `CC1=C(C(=O)OC(C)C)C(c2ccsc2)NC(=O)N1` (stereo not drawn): 1%, 26% and 25%.
On to `CCOC(=O)C1=C(C)NC(=O)NC1c1ccco1` (stereo not drawn), for which the values for the Activity in assay [1], in assay [2] and in assay [3] were 2%, 18% and 41%, respectively.
For the compound `CCOC(=O)C1=C(C)NC(=O)NC1c1cccs1` (stereo not drawn), the Activity in assay [1] was 1%; in assay [2], 1%; in assay [4], 44%; in assay [3], 33%.
Consider `CCOC(=O)C1=C(C)NC(=O)NC1c1ccoc1` (stereo not drawn), for which the Activity in assay [1] is 1%; in assay [2], 21%; in assay [3], 39%.
The matching figures for `CCOC(=O)C1=C(C)NC(=O)NC1c1ccsc1` (stereo not drawn): 24%, 22% and 39%.
`CC1=C(C(=O)OC(C)C)C(c2ccoc2)n2ccnc2N1` (racemic) gave a pKi at Adenosine receptor A2b of 6.56. The Activity in assay [1] was determined as 10%; in assay [2], 1%; in assay [3], 4%.
For `CC1=C(C(=O)OC(C)C)C(c2ccsc2)n2ccnc2N1` (racemic) the same measures were 6.07, 1%, 3% and 1%.
For `CC1=C(C(=O)OC(C)C)C(c2ccco2)n2ccnc2N1` (racemic) the same measures were 7.07, 2%, 3% and 4%.
For `CCOC(=O)C1=C(C)NC(=O)CC1c1ccco1` (racemic) the same measures were 5.60, 24%, 22% and 13%.
Regarding `CCOC(=O)C1=C(C)Nc2nc3ccccc3n2C1c1ccsc1` (racemic), the pKi at Adenosine receptor A2b is 7.53. Also, the Activity in assay [1] came to 2%; in assay [2], 3%; in assay [3], 10%.
Turning to `CC1=C(C(=O)OC(C)C)C(c2cccs2)n2ccnc2N1` (racemic), on Adenosine receptor A2b, the negative-log Ki (pKi) was 6.14. In addition, the Activity in assay [1] turned out to be 5%; in assay [2], 3%; in assay [3], 3%.
Compound `CCOC(=O)C1=C(C)Nc2nccn2C1c1ccco1` (racemic) showed a negative-log Ki (pKi) at Adenosine receptor A2b of 6.97. Also, the Activity came out at 6% in assay [1], 2% in assay [2] and 5% in assay [3].
The matching figures for `CC1=C(C(=O)OC(C)C)C(c2ccsc2)n2c(nc3ccccc32)N1` (racemic): 7.53, 21%, 11% and 3%.
As for `CC1=C(C(=O)OC(C)C)C(c2ccco2)CC(=O)N1` (racemic), the Activity in assay [1] came to 31%; in assay [2], 14%; in assay [4], 15%; in assay [3] it was 14%.
For `CC1=C(C(=O)OC(C)C)C(c2cccs2)CC(=O)N1` (racemic), the Activity in assay [1] was 22%; in assay [2], 2%; in assay [4] it was 3%; in assay [3], 1%.
The matching figures for `CC1=C(C(=O)OC(C)C)C(c2cccs2)n2ncnc2N1` (racemic): 3%, 1%, 1% and 1%.
The matching figures for `CC1=C(C(=O)OC(C)C)C(c2ccoc2)CC(=O)N1` (racemic): 24%, 23%, 20% and 25%.
With `CC1=C(C(=O)OC(C)C)C(c2ccsc2)CC(=O)N1` (racemic), the Activity in assay [1] is 20%; in assay [2] it was 4%; in assay [4], 21%; in assay [3], 3%.
Consider `CCN1CC2=C(C1=O)C(c1ccco1)NC(=O)N2` (racemic), for which the Activity amounted to 20% in assay [1], 7% in assay [2], 17% in assay [4] and 7% in assay [3].
Take `CCN1CC2=C(C1=O)C(c1cccs1)NC(=O)N2` (racemic): the Activity was found to be 21% in assay [1], 12% in assay [2], 28% in assay [4] and 2% in assay [3].
For `CCN1CC2=C(C1=O)C(c1ccoc1)NC(=O)N2` (racemic) the same measures were 17%, 16%, 35% and 13%.
For `CCN1CC2=C(C1=O)C(c1ccsc1)NC(=O)N2` (racemic) the same measures were 31%, 27%, 18% and 17%.
The matching figures for `CCOC(=O)C1=C(C)NC(=O)CC1c1cccs1` (racemic): 21%, 16%, 18% and 11%.
For the compound `CCOC(=O)C1=C(C)NC(=O)CC1c1ccoc1` (racemic), the Activity turned out to be 15% in assay [1], 9% in assay [2], 14% in assay [4] and 8% in assay [3].
For `CCOC(=O)C1=C(C)NC(=O)CC1c1ccsc1` (racemic) the same measures were 13%, 1%, 12% and 4%.
For the compound `CCOC(=O)C1=C(C)Nc2nccn2C1c1ccoc1` (racemic), the Activity in assay [1] is 3%; in assay [2], 2%; in assay [4], 12%; in assay [3], 1%.
Take `CCOC(=O)C1=C(C)Nc2nccn2C1c1ccsc1` (racemic): the Activity came out at 2% in assay [1], 1% in assay [2], 10% in assay [4] and 3% in assay [3].
For `CCOC(=O)C1=C(C)Nc2ncnn2C1c1ccco1` (racemic) the same measures were 4%, 15%, 3% and 20%.
Consider `CCOC(=O)C1=C(C)Nc2ncnn2C1c1cccs1` (racemic), for which the Activity in assay [1] is 15%; in assay [2], 1%; in assay [4], 15%; in assay [3], 2%.
Take `O=C1NC2=C(C(=O)OC2)C(c2ccco2)N1` (racemic): the Activity in assay [1] came to 3%; in assay [2], 3%; in assay [4] it was 2%; in assay [3], 2%.
`O=C1NC2=C(C(=O)OC2)C(c2cccs2)N1` (racemic): the Activity in assay [1] was 1%; in assay [2], 1%; in assay [4], 10%; in assay [3], 1%.
For the compound `O=C1NC2=C(C(=O)OC2)C(c2ccoc2)N1` (racemic), the Activity in assay [1] is 1%; in assay [2], 9%; in assay [4] it was 9%; in assay [3], 3%.
For the compound `O=C1NC2=C(C(=O)OC2)C(c2ccsc2)N1` (racemic), the Activity in assay [1] was found to be 2%; in assay [2], 13%; in assay [4], 8%; in assay [3], 3%.
